# Assay results collected from several papers.
# Lines come from different studies, so protocols differ.
# Target: Dual specificity mitogen-activated protein kinase kinase 2 (MAP2K2, Homo sapiens, UniProt P36507)
SMILES,test,setting,quantity,result
CNC(=O)c1ccc(Nc2ncc(C(F)(F)F)c(NCc3nccnc3N(C)S(C)(=O)=O)n2)cc1,"cell-free assay, competition with immobilised ligand",0.1 µM,remaining binding,100%
COc1cc(Nc2cnc(C#N)c(O[C@H](C)CN(C)C)n2)ncc1-c1cnn(C)c1,"enzyme activity, inhibitor, radiometric",10 µM,remaining activity,57%
CCc1ccccc1C(=O)Nc1n[nH]c2c(C)c(F)c(C3C(C#N)=C(C)N(C)C(C)=C3C#N)cc12,"cell-free assay, competition with immobilised ligand",1 µM,remaining binding,100%
COc1cc(Cl)c(C(=O)N[C@@H](CN[C@H]2CC[C@@H](N)CC2)Cc2ccc(C#N)cc2)cc1-c1ccc(CN[C@H](C)c2ccc(C)cc2)o1,"enzyme activity, inhibitor",1 µM,remaining activity,115%
Cc1ccc(C(=O)NCc2ccsc2)cc1C#Cc1cn(C(C)C)c2ncnc(N)c12,"enzyme activity, inhibitor",1 µM,activity vs control,81%
Cn1c2c(c3ccccc31)C(C#N)C(C)(C)NC2=O (stereo not shown),"thermal stability, DSF",10 µM,ΔTm,-0.1 °C
Cc1ccc(C(=O)Nc2ccc(CN3CCN(C)CC3)c(C(F)(F)F)c2)cc1C#Cc1cnc2cccnn12,"enzyme activity, inhibitor",23.5 nM,remaining activity,97%
O=C(Nc1cnn(-c2csc(C(=O)NC3COC3)c2)c1)Nc1c(F)cccc1Cl,"enzyme activity, inhibitor",5 µM,remaining activity,90.6%
CC(C)(C)c1nc(-c2cccc(NS(=O)(=O)c3c(F)cccc3F)c2F)c(-c2ccnc(N)n2)s1,"enzyme activity, inhibitor, radiometric",1 µM,remaining activity,91%
CN(C(=O)c1ccccc1)c1cc(N(C)c2ccc3c(c2)CCc2ccc(C(=O)NCCN4CCOCC4)cc2C3=O)ccc1F,"cell-free assay, competition with immobilised ligand",1 µM,remaining binding,100%
CCN(CC)CCNC(=O)c1c(C)[nH]c(/C=C2\C(=O)Nc3ccc(F)cc32)c1C,cell-free assay,0.5 µM,remaining signal,25.4%
CN([C@@H]1CCc2c(CC(=O)O)c3cc(S(C)(=O)=O)ccc3n2C1)S(=O)(=O)c1ccc(F)cc1,"cell-free assay, competition with immobilised ligand",1 µM,remaining binding,95%
Cn1c(=O)n(-c2ccc(C(C)(C)C#N)cc2)c2c3cc(-c4cnc5ccccc5c4)ccc3ncc21,"enzyme activity, inhibitor",10 µM,remaining activity,86%
Cn1c2c(c3ccc(Cl)c(Cl)c31)C(C#N)C1(CCCC1)NC2=O (stereo not shown),"thermal stability, DSF",10 µM,ΔTm,-0.4 °C
N#CCCc1ccc2c(c1)-c1[nH]c3ccc([N+](=O)[O-])cc3c1CC(=O)N2,cell-free assay,0.5 µM,remaining signal,90.3%
FC(F)(F)Oc1cccc(-c2cnc3ccc(-c4ccncc4)nn23)c1,"enzyme activity, inhibitor, radiometric",1 µM,activity vs control,84%
CCC1(CC)NC(=O)c2c(c3ccc(Cl)c(Cl)c3n2C)C1C#N (stereo not shown),"thermal stability, DSF",10 µM,ΔTm,-0.4 °C
N#CC(=C(N)Sc1ccc(N)cc1)c1ccccc1C(F)(F)F,cell-free assay,0.5 µM,remaining signal,94.5%
CS(=O)(=O)N1CCCC(NC(=O)[C@H](CCC2CCCCC2)NC(=O)c2ccc(CNc3ncnc4c3nnn4-c3ccccc3)cc2)C1 (stereo partly shown),"cell-free assay, competition with immobilised ligand",0.1 µM,remaining binding,90%
CC1(C)NC(=O)c2[nH]c3c(Cl)c(Cl)ccc3c2C1C#N (stereo not shown),"thermal stability, DSF",10 µM,ΔTm,-0.4 °C
CCCOc1ccc([C@H]2[C@H](C(=O)O)[C@@H](c3ccc4c(c3)OCO4)CN2CC(=O)Nc2c(CC)cccc2CC)cc1,"cell-free assay, competition with immobilised ligand",1 µM,remaining binding,62%
COc1cc(-c2cc(-c3ccc(N4CCNCC4)cc3)cnc2C)cc(OC)c1OC,"enzyme activity, inhibitor",0.1 µM,inhibition,4%
N#Cc1ccc(Nc2ccc3[nH]c(=O)[nH]c3c2)c(Cl)c1,"cell-free assay, competition with immobilised ligand",1 µM,remaining binding,93%
CN1CCC2(CC1)NC(=O)c1c(c3ccc(Cl)c(Cl)c3n1C)C2C#N (racemic),"thermal stability, DSF",10 µM,ΔTm,-0.3 °C
CS(=O)(=O)Nc1cccc(-c2csc(NC(=O)CSc3nc4nccnc4c(=O)n3CCc3ccccc3)n2)c1,"enzyme activity, inhibitor",10 µM,inhibition,-1%
Cn1c2c(c3ccc(Cl)c(Cl)c31)C(C#N)C(C)(C)NC2=O (stereo not shown),"thermal stability, DSF",10 µM,ΔTm,-0.5 °C
Nc1c(C(=O)NCc2ccc(C(=O)NCCCC3CCCCC3)cc2)cnn1-c1ccccc1,"cell-free assay, competition with immobilised ligand",0.1 µM,remaining binding,100%
COc1cc2ncnc(Nc3ccc(Oc4ccccc4)c(C)c3C)c2cc1OC,"enzyme activity, inhibitor",1 µM,inhibition,-7%
CN1CC(Oc2cnc(C#N)cc2-c2ccn3nc(NC(=O)C4CC4)cc3c2)C1,"enzyme activity, inhibitor",1 µM,inhibition,14%
COc1cc(/C=C/C(=O)CC(=O)/C=C/c2ccc(O)c(OC)c2)ccc1O,"enzyme activity, inhibitor",1 µM,activity vs control,91%
CC(C)(O)[C@H]1CC[C@H](Nc2ccc3ncc(-c4cccc(C(F)(F)F)c4)n3n2)CC1,"enzyme activity, inhibitor",1 µM,remaining activity,101%
